Experimental data from ChEMBL document CHEMBL3232916, “1-(4-Methoxyphenyl)-5-(3,4,5-trimethoxyphenyl)-1H-1,2,4-triazole-3-carboxamides: synthesis, molecular modeling, evaluation of their anti-inflammatory activity and ulcerogenicity” (Eur J Med Chem, 2014).

What was measured:
Rattus norvegicus [1] = assay: Antiinflammatory activity in albino rat assessed as inhibition of carrageenan-induced paw edema at 0.28 mmol/kg, po administered 30 mins before carrageenan challenge measured after 3 hrs relative to celecoxib; format: functional; details: read-out: INH
How it was run: (§1)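 Calculated from the 3 h % edema inhibition in carrageenan paw edema (male albino rats, oral dosing in 0.5% CMC 30 min before 1% carrageenan subplantar injection). Expressed as % of the inhibition given by the reference drug in the same assay.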

Rattus norvegicus [2] = assay: Antiinflammatory activity in albino rat assessed as inhibition of carrageenan-induced paw edema at 0.28 mmol/kg, po administered 30 mins before carrageenan challenge measured after 3 hrs relative to indomethacin; format: functional; details: read-out: INH; how it was run: as §1
Rattus norvegicus [3] = assay: Antiinflammatory activity in albino rat assessed as inhibition of carrageenan-induced paw edema at 0.28 mmol/kg, po administered 30 mins before carrageenan challenge measured after 4 hrs relative to control; format: functional
How it was run: (§2)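 Male albino rats, n = 4 per group. Dosed orally as a suspension in 0.5% w/v CMC in water; controls received CMC alone. 0.1 mL of freshly prepared 1% carrageenan in saline was injected subplantar into the right hind paw 30 min after dosing, with saline in the left paw. Right paw thickness was read by Vernier caliper before and at 1–5 h. Result is % decrease in edema vs control, mean ± S.E.M.; one-way ANOVA.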

Rattus norvegicus [4] = assay: Ulcerogenic effect in albino rat assessed as morphology using hematoxylin and eosin staining at 0.28 mmol/kg, po by light microscopic analysis; format: toxicity, organism-based; details: in vivo
How it was run: (§3)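 Stomach sections were dewaxed through graded alcohols to water and stained with haematoxylin for 5–7 min. They were differentiated 5–10 s in 1% HCl in 70% alcohol, then stained with 1% eosin for 10 min, with tap-water washes between steps. The sections were then examined by light microscopy for mucosal and glandular changes.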

Rattus norvegicus [5] = assay: Ulcerogenic effect in albino rat assessed as ulcer index at 0.28 mmol/kg, po; format: toxicity, organism-based; details: in vivo
How it was run: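 Rat gastric ulcers were graded by area: level I <1 mm², level II 1–3 mm², level III >3 mm². Ulcer index = 1×(level I count) + 2×(level II) + 3×(level III). Reported as mean ± S.E.M., n = 4.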

Rattus norvegicus [6] = assay: Antiinflammatory activity in albino rat assessed as inhibition of carrageenan-induced paw edema at 0.28 mmol/kg, po administered 30 mins before carrageenan challenge measured after 1 hr relative to control; format: functional; how it was run: as §2
Rattus norvegicus [7] = assay: Antiinflammatory activity in albino rat assessed as inhibition of carrageenan-induced paw edema at 0.28 mmol/kg, po administered 30 mins before carrageenan challenge measured after 3 hrs relative to control; format: functional; how it was run: as §2
Rattus norvegicus [8] = assay: Antiinflammatory activity in albino rat assessed as inhibition of carrageenan-induced paw edema at 0.28 mmol/kg, po administered 30 mins before carrageenan challenge measured after 5 hrs relative to control; format: functional; how it was run: as §2
Rattus norvegicus [9] = assay: Antiinflammatory activity in albino rat assessed as inhibition of carrageenan-induced paw edema at 0.28 mmol/kg, po administered 30 mins before carrageenan challenge measured after 2 hrs relative to control; format: functional; how it was run: as §2
Rattus norvegicus [10] = assay: Ulcerogenic effect in albino rat assessed as loss of mucosal membrane using hematoxylin and eosin staining at 0.28 mmol/kg, po by light microscopic analysis; format: toxicity, organism-based; details: in vivo; how it was run: as §3
Rattus norvegicus [11] = assay: Ulcerogenic effect in albino rat assessed as apoptotic glandular epithelial cells using hematoxylin and eosin staining at 0.28 mmol/kg, po by light microscopic analysis; format: toxicity, organism-based, Epithelial cell; details: in vivo; how it was run: as §3
Rattus norvegicus [12] = assay: Ulcerogenic effect in albino rat assessed as capillary inflammatory cells using hematoxylin and eosin staining at 0.28 mmol/kg, po by light microscopic analysis; format: toxicity, organism-based; details: in vivo; how it was run: as §3

| SMILES | paw edema inhibition relative to celecoxib at 280 µmol/kg (Rattus norvegicus [1]) [%] | paw edema inhibition relative to indomethacin at 280 µmol/kg (Rattus norvegicus [2]) [%] | inhibition in vivo at 280 µmol/kg (Rattus norvegicus [3]) [%] | Activity (Rattus norvegicus [4]) | UI (Rattus norvegicus [5]) | inhibition in vivo at 280 µmol/kg (Rattus norvegicus [6]) [%] | inhibition in vivo at 280 µmol/kg (Rattus norvegicus [7]) [%] | inhibition in vivo at 280 µmol/kg (Rattus norvegicus [8]) [%] | inhibition in vivo at 280 µmol/kg (Rattus norvegicus [9]) [%] | Activity (Rattus norvegicus [10]) | Activity (Rattus norvegicus [11]) | Activity (Rattus norvegicus [12]) |
| --- | --- | --- | --- | --- | --- | --- | --- | --- | --- | --- | --- | --- |
| COc1ccc(-n2nc(C(=O)Nc3ccccc3C)nc2-c2cc(OC)c(OC)c(OC)c2)cc1 | 74 | 64 | 46 | Non-toxic | 1.5 | 19 | 50 | 47 | 30 | – | – | – |
| COc1ccc2c(c1)c(CC(=O)O)c(C)n2C(=O)c1ccc(Cl)cc1 [INDOMETHACIN] | – | – | 81 | – | 41 | 55 | 78 | 86 | 68 | Toxic | Toxic | Toxic |
